Measured values from ChEMBL document CHEMBL3526154, “Metabolism, pharmacokinetics, tissue distribution, and stability studies of the prodrug analog of an anti-hepatitis B virus dinucleoside phosphorothioate” (Drug Metab Dispos, 2012).

Experiments:
Conditions in all cases: in vivo; call rule not given here
[1] = Drug excretion in female Sprague-Dawley rat feces at 10 mg/kg, po administered as single dose measured at 4 to 24 hrs post-dose by liquid scintillation counting analysis; assay type: ADME, organism-based; parameters: dose 10 mg/kg, route oral
Summary of the method: (§1)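 Single [³⁵S]-prodrug dose to rats, i.v. tail-vein bolus (PEG 400/saline vehicle) or oral gavage (citric acid buffer pH 2.5), 5 ml/kg. Urine and feces collected ~1, 4 and 24 h postdose. Radioactivity counted by liquid scintillation and expressed as % of administered dose. Mean and S.D. from nine rats per sex.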

[2] = Drug excretion in male Sprague-Dawley rat feces at 10 mg/kg, po administered as single dose measured at 0 to 24 hrs post-dose by liquid scintillation counting analysis; assay type: ADME, organism-based; parameters: dose 10 mg/kg, route oral; summary of the method: as §1
[3] = Drug excretion in male Sprague-Dawley rat feces at 10 mg/kg, iv administered as bolus dose measured at 0 to 24 hrs post-dose by liquid scintillation counting analysis; assay type: ADME, organism-based; parameters: dose 10 mg/kg, route intravenous; summary of the method: as §1
[4] = Drug excretion in female Sprague-Dawley rat urine at 10 mg/kg, iv administered as bolus dose measured at 1 to 4 hrs post-dose by liquid scintillation counting analysis; assay type: ADME, organism-based; parameters: dose 10 mg/kg, route intravenous; summary of the method: as §1
Spleen = assay: Drug uptake in Sprague-Dawley rat spleen at 10 mg/kg, iv administered as bolus dose measured at 1 to 24 hrs post-dose by liquid scintillation counting analysis; assay type: ADME, organism-based; parameters: dose 10 mg/kg, route intravenous
Summary of the method: (§2)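 [35S]-labelled prodrug given once to rats, iv bolus via tail vein (25% PEG 400/75% saline) or oral gavage (0.05 M citric acid buffer, pH 2.5), 5 ml/kg. Rats euthanised at 1, 4 or 24 h. Liver, lung, kidney, heart, brain, spleen, tail and retro-orbital plasma were collected. Samples were homogenised and solubilised, and radioactivity was counted by liquid scintillation. Values are µg-equivalent/ml or g and % of dose.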

Rattus norvegicus [5] = assay: AUC in female Sprague-Dawley rat at 10 mg/kg, po administered as single dose by liquid scintillation counting analysis; assay type: ADME, organism-based, Plasma; parameters: dose 10 mg/kg, route oral
Summary of the method: (§3)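 Single dose of [³⁵S]-labelled prodrug to rats, i.v. tail-vein bolus in 25% PEG 400/75% saline or oral gavage in 0.05 M citric acid buffer pH 2.5, 5 ml/kg. Retro-orbital blood into EDTA at 1, 4 or 24 h; plasma by centrifugation. Radioactivity by liquid scintillation counting as µg-Eq/ml. Noncompartmental sparse-sampling analysis gives Cmax and AUC; nine rats per sex.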

[6] = Drug excretion in male Sprague-Dawley rat feces at 10 mg/kg, po administered as single dose measured at 0 to 1 hr post-dose by liquid scintillation counting analysis; assay type: ADME, organism-based; parameters: dose 10 mg/kg, route oral; summary of the method: as §1
[7] = Drug excretion in female Sprague-Dawley rat feces at 10 mg/kg, iv administered as bolus dose measured at 0 to 24 hrs post-dose by liquid scintillation counting analysis; assay type: ADME, organism-based; parameters: dose 10 mg/kg, route intravenous; summary of the method: as §1
Rattus norvegicus [8] = assay: Terminal half life in male Sprague-Dawley rat at 10 mg/kg, iv administered as bolus dose by liquid scintillation counting analysis; assay type: ADME, organism-based; parameters: dose 10 mg/kg, route intravenous
Summary of the method: (§4)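 Radioactivity in plasma from rats given a single [35S]-labelled dose, iv (tail vein, 25% PEG 400/75% saline) or oral gavage (0.05 M citric acid, pH 2.5), sampled at 1, 4 and 24 h, measured by liquid scintillation as µg-Eq/ml. Elimination t1/2 and Tmax were derived by noncompartmental analysis with sparse sampling, from nine male and nine female rats.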

Rattus norvegicus [9] = assay: Cmax in male Sprague-Dawley rat at 10 mg/kg, po administered as single dose by liquid scintillation counting analysis; assay type: ADME, organism-based; parameters: dose 10 mg/kg, route oral; summary of the method: as §3
Rattus norvegicus [10] = assay: Tmax in male Sprague-Dawley rat at 10 mg/kg, po administered as single dose by liquid scintillation counting analysis; assay type: ADME, organism-based; parameters: dose 10 mg/kg, route oral; summary of the method: as §4
[11] = Drug excretion in male Sprague-Dawley rat urine at 10 mg/kg, iv administered as bolus dose measured at 4 to 24 hrs post-dose by liquid scintillation counting analysis; assay type: ADME, organism-based; parameters: dose 10 mg/kg, route intravenous; summary of the method: as §1
[12] = Drug excretion in female Sprague-Dawley rat urine at 10 mg/kg, po administered as single dose measured at 0 to 24 hrs post-dose by liquid scintillation counting analysis; assay type: ADME, organism-based; parameters: dose 10 mg/kg, route oral; summary of the method: as §1
[13] = Drug excretion in female Sprague-Dawley rat urine at 10 mg/kg, po administered as single dose measured at 4 to 24 hrs post-dose by liquid scintillation counting analysis; assay type: ADME, organism-based; parameters: dose 10 mg/kg, route oral; summary of the method: as §1
[14] = Drug excretion in female Sprague-Dawley rat feces at 10 mg/kg, po administered as single dose measured at 1 to 4 hrs post-dose by liquid scintillation counting analysis; assay type: ADME, organism-based; parameters: dose 10 mg/kg, route oral; summary of the method: as §1
Liver [15] = assay: Drug uptake in Sprague-Dawley rat liver at 10 mg/kg, iv administered as bolus dose measured at 1 to 24 hrs post-dose by liquid scintillation counting analysis; assay type: ADME, organism-based; parameters: dose 10 mg/kg, route intravenous; summary of the method: as §2
Rattus norvegicus [16] = assay: Drug recovery in female Sprague-Dawley rat at 10 mg/kg, iv administered as bolus dose measured after 24 hrs by liquid scintillation counting analysis; assay type: ADME, organism-based; parameters: dose 10 mg/kg, route intravenous
Summary of the method: (§5)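 Rats got a single i.v. bolus or oral gavage dose of [³⁵S]-prodrug at 5 ml/kg over a 24 h study. Radioactivity in blood, tissues, carcass, urine and feces measured by liquid scintillation counting. Total recovery given as % of administered dose at 24 h.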

Rattus norvegicus [17] = assay: Cmax in female Sprague-Dawley rat at 10 mg/kg, iv administered as bolus dose by liquid scintillation counting analysis; assay type: ADME, organism-based; parameters: dose 10 mg/kg, route intravenous; summary of the method: as §3
[18] = Drug excretion in male Sprague-Dawley rat feces at 10 mg/kg, iv administered as bolus dose measured at 1 to 4 hrs post-dose by liquid scintillation counting analysis; assay type: ADME, organism-based; parameters: dose 10 mg/kg, route intravenous; summary of the method: as §1
[19] = Drug excretion in female Sprague-Dawley rat urine at 10 mg/kg, iv administered as bolus dose measured at 4 to 24 hrs post-dose by liquid scintillation counting analysis; assay type: ADME, organism-based; parameters: dose 10 mg/kg, route intravenous; summary of the method: as §1
Rattus norvegicus [20] = assay: AUC in male Sprague-Dawley rat at 10 mg/kg, iv administered as bolus dose by liquid scintillation counting analysis; assay type: ADME, organism-based, Plasma; parameters: dose 10 mg/kg, route intravenous; summary of the method: as §3
Heart = assay: Drug uptake in Sprague-Dawley rat heart at 10 mg/kg, po administered as single dose measured at 1 to 24 hrs post-dose by liquid scintillation counting analysis; assay type: ADME, organism-based; parameters: dose 10 mg/kg, route oral
Summary of the method: (§6)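 Single i.v. tail-vein bolus or oral gavage of [³⁵S]-prodrug to rats, 5 ml/kg. Euthanised by i.p. pentobarbital overdose at 1, 4 or 24 h. Retro-orbital blood collected; liver, lung, kidney, heart, brain and spleen frozen. Tissues homogenised, solubilised and counted by liquid scintillation. Radioactivity given as µg-Eq/g and % of dose.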

Rattus norvegicus [21] = assay: Drug recovery in male Sprague-Dawley rat at 10 mg/kg, po administered as single dose measured after 24 hrs by liquid scintillation counting analysis; assay type: ADME, organism-based; parameters: dose 10 mg/kg, route oral; summary of the method: as §5
Rattus norvegicus [22] = assay: AUC in male Sprague-Dawley rat at 10 mg/kg, po administered as single dose by liquid scintillation counting analysis; assay type: ADME, organism-based, Plasma; parameters: dose 10 mg/kg, route oral; summary of the method: as §3
Kidney = assay: Drug uptake in Sprague-Dawley rat kidney at 10 mg/kg, iv administered as bolus dose measured at 1 to 24 hrs post-dose by liquid scintillation counting analysis; assay type: ADME, organism-based; parameters: dose 10 mg/kg, route intravenous; summary of the method: as §6
[23] = Drug excretion in female Sprague-Dawley rat urine at 10 mg/kg, iv administered as bolus dose measured at 0 to 24 hrs post-dose by liquid scintillation counting analysis; assay type: ADME, organism-based; parameters: dose 10 mg/kg, route intravenous; summary of the method: as §1
Rattus norvegicus [24] = assay: Drug recovery in male Sprague-Dawley rat at 10 mg/kg, iv administered as bolus dose measured after 24 hrs by liquid scintillation counting analysis; assay type: ADME, organism-based; parameters: dose 10 mg/kg, route intravenous; summary of the method: as §5
Rattus norvegicus [25] = assay: Drug recovery in female Sprague-Dawley rat at 10 mg/kg, po administered as single dose measured after 24 hrs by liquid scintillation counting analysis; assay type: ADME, organism-based; parameters: dose 10 mg/kg, route oral; summary of the method: as §5
Liver [26] = assay: Drug uptake in Sprague-Dawley rat liver at 10 mg/kg, po administered as single dose measured at 4 hrs post-dose by liquid scintillation counting analysis; assay type: ADME, organism-based; parameters: dose 10 mg/kg, route oral; summary of the method: as §2

CO[C@@H]1[C@H](OP(=O)(OC[C@H]2O[C@@H](n3cnc4c(N)ncnc43)C[C@@H]2O)[35S]COC(=O)OC(C)C)[C@@H](CO)O[C@H]1n1ccc(=O)[nH]c1=O (some centres undefined)
Drug excretion [1]: 2.68%
Drug excretion [2]: 35.71%
Drug excretion [3]: 16.9%
Drug excretion [4]: 6.34%
Drug uptake (Spleen): <= 0.5%
AUC (Rattus norvegicus [5]): 27.37 ugequiv.h/ml
Drug excretion [6]: 0.01%
Drug excretion [7]: 9.44%
beta t1/2 (Rattus norvegicus [8]): 7.8 h
Cmax (Rattus norvegicus [9]): 2.53 ugequiv/ml
Tmax (Rattus norvegicus [10]): 4 h
Drug excretion [11]: 29.6%
Drug excretion [12]: 36.88%
Drug excretion [13]: 34.78%
Drug excretion [14]: 0.08%
Drug uptake (Liver [15]): Active
Drug recovery (Rattus norvegicus [16]): 84.9%
Cmax (Rattus norvegicus [17]): 4.49 ugequiv/ml
Drug excretion [18]: 0.01%
Drug excretion [19]: 36.79%
AUC (Rattus norvegicus [20]): 53.58 ugequiv.h/ml
Drug uptake (Heart): <= 0.5%
Drug recovery (Rattus norvegicus [21]): 83%
AUC (Rattus norvegicus [22]): 26.86 ugequiv.h/ml
Drug uptake (Kidney): Active
Drug excretion [23]: 58.94%
Drug recovery (Rattus norvegicus [24]): 83.7%
Drug recovery (Rattus norvegicus [25]): 80.4%
Drug uptake (Liver [26]): Active
